pIC50: −log10 of the molar value. ≈ marks a conversion by molar mass, not a printed value. One block for each compound: values may come before it.
Assays:
MCF7 = assay: Cytotoxicity against human MCF7 cells assessed as reduction in cell viability incubated for 72 hrs by alamar blue assay; assay type: functional, cell-based; details: MCF7, 72 h
Outline: (§1)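 Cells seeded in 384-well plates and dosed 24 h after plating, in quadruplicate. Viability was read by alamarBlue fluorescence at 72 h. IC50 came from nonlinear regression as the mean of 4 replicates. Growth media carried 10% FBS and 1% pen/strep: UCH1/UCH2 in 4:1 IMDM:RPMI-1640 in gel-coated flasks; A431, PANC1 and WS1 in DMEM; DU145 and MCF7 in MEM; 5637 in RPMI-1640.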

[1] = Cytotoxicity against human UCH1 cells assessed as reduction in cell viability incubated for 72 hrs by alamar blue assay; assay type: functional, cell-based; details: UCH1, 72 h; outline: as §1
DU-145 = assay: Cytotoxicity against human DU-145 cells assessed as reduction in cell viability incubated for 72 hrs by alamar blue assay; assay type: functional, cell-based; details: DU-145, 72 h; outline: as §1
[2] = Cytotoxicity against human UCH2 cells assessed as reduction in cell viability incubated for 72 hrs by alamar blue assay; assay type: functional, cell-based; details: UCH2, 72 h; outline: as §1
[3] = Cytotoxicity against human WS1 cells assessed as reduction in cell viability incubated for 72 hrs by alamar blue assay; assay type: cell-based; details: WS1, 72 h; outline: as §1
5637 [4] = assay: Cytotoxicity against human 5637 cells assessed as reduction in cell viability incubated for 72 hrs by alamar blue assay; assay type: functional, cell-based; details: Homo sapiens, 5637, 72 h; outline: as §1
A-431 = assay: Cytotoxicity against human A-431 cells assessed as reduction in cell viability incubated for 72 hrs by alamar blue assay; assay type: functional, cell-based; details: A-431, 72 h; outline: as §1
PANC-1 [5] = assay: Cytotoxicity against human PANC1 cells assessed as reduction in cell viability incubated for 72 hrs by alamar blue assay; assay type: functional, cell-based; details: PANC-1, 72 h; outline: as §1
[6] = target: T1, Neutral amino acid transporter B(0) (Homo sapiens, UniProt Q15758); assay: Inhibition of ASCT2 (unknown origin)
T1 sequence (Q15758 whole entry): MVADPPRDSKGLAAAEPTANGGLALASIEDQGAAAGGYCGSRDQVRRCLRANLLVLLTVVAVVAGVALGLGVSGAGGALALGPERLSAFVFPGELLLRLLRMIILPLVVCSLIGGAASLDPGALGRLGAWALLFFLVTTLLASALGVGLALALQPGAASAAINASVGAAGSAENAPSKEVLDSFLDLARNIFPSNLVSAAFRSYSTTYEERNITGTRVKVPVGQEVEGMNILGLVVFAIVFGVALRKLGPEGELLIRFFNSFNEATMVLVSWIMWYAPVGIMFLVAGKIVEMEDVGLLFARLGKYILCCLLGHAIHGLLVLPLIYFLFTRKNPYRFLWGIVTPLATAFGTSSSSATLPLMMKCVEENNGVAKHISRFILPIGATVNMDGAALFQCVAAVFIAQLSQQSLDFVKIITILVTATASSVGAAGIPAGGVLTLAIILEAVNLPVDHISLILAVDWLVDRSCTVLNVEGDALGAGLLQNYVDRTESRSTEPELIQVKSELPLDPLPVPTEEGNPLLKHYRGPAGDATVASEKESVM

L1210 = assay: Cytotoxicity against mouse L1210 cells; assay type: functional, cell-based
K562 = assay: Cytotoxicity against human K562 cells; assay type: functional, cell-based
Staphylococcus aureus = assay: Antibacterial activity against Staphylococcus aureus; assay type: functional
Enterococcus faecalis = assay: Antibacterial activity against Enterococcus faecalis; assay type: functional
Listeria monocytogenes = assay: Antibacterial activity against Listeria monocytogenes; assay type: functional
Cryptococcus neoformans = assay: Antifungal activity against Cryptococcus neoformans; assay type: functional
PANC-1 [7] = assay: Cytotoxicity against human PANC1 cells assessed as reduction in cell viability incubated upto 72 hrs by MTT assay; assay type: functional, cell-based; details: PANC-1, 72 h
5637 [8] = assay: Cytotoxicity against human 5637 cells assessed as reduction in cell viability incubated for 3 hrs by MTT assay; assay type: functional, cell-based; details: Homo sapiens, 5637, 3 h

Compound: Clc1nss/c1=N\c1ccc(Oc2ccccc2)cc1
pIC50 (MCF7): 4.46
pIC50 [1]: 4.52
pIC50 (DU-145): < 4.00
pIC50 [2]: 4.48
pIC50 [3]: < 4.00
pIC50 5637 [4]: 4.46
pIC50 (A-431): < 4.00
pIC50 (PANC-1 [5]): 4.26

Compound: O=c1ssnc1N1CCN(CCSc2nc3ccccc3s2)CC1
pIC50 (MCF7): 5.00
pIC50 [1]: 4.60
pIC50 (DU-145): 4.66
pIC50 [2]: 4.51
pIC50 [3]: 4.04
pIC50 5637 [4]: 4.48
pIC50 (A-431): 4.05
pIC50 (PANC-1 [5]): 4.11

Compound: CN(CCN1CCN(c2nssc2=O)CC1)c1ccccc1
pIC50 (MCF7): 5.66
pIC50 [1]: 4.92
pIC50 (DU-145): 5.36
pIC50 [2]: 4.77
pIC50 [3]: 4.70
pIC50 5637 [4]: 4.92
pIC50 (A-431): 4.77
pIC50 (PANC-1 [5]): 4.68

pIC50 [6]: 5.09
Compound: CC.FC(F)(F)Oc1ccc(/N=c2\ssnc2Cl)cc1Cl
pIC50 (MCF7): 4.06
pIC50 [1]: < 4.00
pIC50 (DU-145): 4.49
pIC50 [2]: 4.37
pIC50 [3]: < 4.00
pIC50 5637 [4]: 4.48
pIC50 (A-431): < 4.00
pIC50 (PANC-1 [5]): < 4.00

Compound: N#Cc1cnn(CCc2ccccc2)c1/N=c1\ssnc1Cl
pIC50 (L1210): 5.30
pIC50 (K562): 5.52

Compound: Clc1nss/c1=N\c1ccc2c(c1)OCO2
pIC50 (MCF7): 4.72
pIC50 [1]: 4.55
pIC50 (DU-145): 4.77
pIC50 [2]: 4.66
pIC50 [3]: 4.08
pIC50 5637 [4]: 4.49
pIC50 (A-431): 4.02
pIC50 (PANC-1 [5]): 4.62

Compound: O=S(=O)(Nc1ncccn1)c1ccc(/N=c2\ssnc2Cl)cc1
pIC50 (MCF7): 5.52
pIC50 [1]: 4.47
pIC50 (DU-145): 4.54
pIC50 [2]: 4.72
pIC50 [3]: < 4.00
pIC50 5637 [4]: 4.41
pIC50 (A-431): < 4.00
pIC50 (PANC-1 [5]): 4.43

Compound: Clc1nss/c1=N\c1ccc(OCc2ccccc2)cc1
pIC50 (MCF7): 4.30
pIC50 [1]: 4.36
pIC50 (DU-145): 4.35
pIC50 [2]: < 4.00
pIC50 [3]: < 4.00
pIC50 5637 [4]: 4.89
pIC50 (A-431): < 4.00
pIC50 (PANC-1 [5]): < 4.00

Compound: N#CC1=Nc2c(c(-c3ccccc3)nn2Cc2ccccc2)SS1
pIC50 (MCF7): 4.27
pIC50 [1]: < 4.00
pIC50 (DU-145): 4.49
pIC50 [2]: < 4.00
pIC50 [3]: 4.29
pIC50 5637 [4]: 5.06
pIC50 (A-431): 4.27
pIC50 (PANC-1 [5]): < 4.00

Compound: N#CSCCN1CCN(c2nss/c2=N\c2ccccc2)CC1
pIC50 (MCF7): 4.49
pIC50 [1]: 4.42
pIC50 (DU-145): 4.85
pIC50 [2]: 4.42
pIC50 [3]: < 4.00
pIC50 5637 [4]: 4.03
pIC50 (A-431): < 4.00
pIC50 (PANC-1 [5]): 4.80

Compound: CCCCOc1ccc(/N=c2\ssnc2Cl)cc1
pIC50 (MCF7): 4.38
pIC50 [1]: 4.27
pIC50 (DU-145): 4.28
pIC50 [2]: 4.32
pIC50 [3]: < 4.00
pIC50 5637 [4]: 4.74
pIC50 (A-431): < 4.00
pIC50 (PANC-1 [5]): < 4.00

Compound: N#Cc1c(Br)cccc1/N=c1\ssnc1Cl
pIC50 (MCF7): 4.55
pIC50 [1]: 4.41
pIC50 (DU-145): 4.38
pIC50 [2]: 4.19
pIC50 [3]: < 4.00
pIC50 5637 [4]: 4.85
pIC50 (A-431): < 4.00
pIC50 (PANC-1 [5]): 4.89

Compound: Clc1nss/c1=N\c1cc(-c2ccccc2)nn1Cc1ccccc1
pIC50 (MCF7): 4.52
pIC50 [1]: 4.52
pIC50 (DU-145): 4.85
pIC50 [2]: 4.28
pIC50 [3]: < 4.00
pIC50 5637 [4]: 4.80
pIC50 (A-431): < 4.00
pIC50 (PANC-1 [5]): 4.74

Compound: FC(F)(F)Oc1ccc(/N=c2\ssnc2Cl)cc1Br
pIC50 (MCF7): 4.14
pIC50 [1]: 4.47
pIC50 (DU-145): 4.28
pIC50 [2]: 4.07
pIC50 [3]: < 4.00
pIC50 5637 [4]: 4.44
pIC50 (A-431): 4.00
pIC50 (PANC-1 [5]): < 4.00

MIC (Staphylococcus aureus): 16 µg/mL (≈ 70 µM)
MIC (Enterococcus faecalis): 16 µg/mL (≈ 70 µM)
MIC (Listeria monocytogenes): 16 µg/mL (≈ 70 µM)
Compound: Clc1nss/c1=N\c1ccccc1

MIC (Cryptococcus neoformans): 8 µg/mL (≈ 30.9 µM)
Compound: COc1ccc(/N=c2\ssnc2Cl)cc1

MIC (Cryptococcus neoformans): 8 µg/mL (≈ 31.5 µM)
Compound: N#Cc1ccccc1/N=c1\ssnc1Cl

Compound: Cc1[nH]c2ccccc2c1CCNCc1ccc(/C=C/C(=O)NO)cc1 [PANOBINOSTAT]
pIC50 (PANC-1 [7]): 6.00

Compound: Cc1ccc(Nc2nccc(N(C)c3ccc4c(C)n(C)nc4c3)n2)cc1S(N)(=O)=O [PAZOPANIB]
pIC50 5637 [8]: 4.82

Source: ChEMBL document CHEMBL4819119, “Design and evaluation of 1,2,3-dithiazoles and fused 1,2,4-dithiazines as anti-cancer agents” (Bioorg Med Chem Lett, 2021)
